≈ marks a conversion by molar mass, not a printed value. Where “and” joins values, the source holds several entries; their conditions need not be identical. Equal values may be shown once.
Experiments:
Escherichia coli (res) [1] = assay: Minimum inhibitory concentration; type: cell-based; settings: for Minimum inhibitory concentration (MIC), E. coli (res): 31.25–500 µg/mL tested, 37 °C, 18–24 h
How it was run: (§1)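 MIC was determined in nutrient agar wells seeded with bacteria (McFarland 0.5, 1.5 × 10^6 CFU/mL). E. coli (res) and S. aureus (res) were clinical isolates; K. pneumoniae was MTCC 109. DMF stocks at 1 mg/mL were diluted two-fold to five levels (31.25–500 µg/mL) in wells, with amoxicillin and ampicillin as references. Plates were incubated at 37 °C for 18–24 h.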

Escherichia coli (res) [2] = assay: Agar well diffusion, zone of inhibition; type: cell-based; settings: mean ± S.D., n = 6; resistant to norfloxacin, ofloxacin, ampicillin, cefixime, nitrofurantoin
How it was run: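 Clinical isolate from a faecal sample (Bhubaneswar hospital). Nutrient agar plates were seeded with a 1.5 × 10^6 CFU/mL suspension matched to McFarland 0.5. Test compound was loaded into the agar wells from a DMF stock (1 mg/mL). Plates were incubated at 37 °C for 18–24 h and the inhibition zone was read. Amoxicillin and ampicillin were the reference antibiotics.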

[3] = tested on: Staphylococcus aureus (res); assay: Agar well diffusion, zone of inhibition; type: cell-based; settings: mean ± S.D., n = 6; resistant to norfloxacin, ofloxacin, ampicillin, cefotaxime
How it was run: (§2)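 Agar well diffusion on nutrient agar. K. pneumoniae MTCC 109 came from IMTECH; S. aureus (res) was an Utkal University isolate. Plates were seeded with 1.5 × 10^6 CFU/mL suspensions (McFarland 0.5). Test compounds were dissolved in DMF (1 mg/mL stock) and placed in wells, with amoxicillin and ampicillin as references. Plates were kept at 37 °C for 18–24 h, then zones were read.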

[4] = tested on: Klebsiella pneumoniae (MTCC 109); assay: Agar well diffusion, zone of inhibition; type: cell-based; settings: mean ± S.D., n = 6
How it was run: as §2

[5] = DPPH radical scavenging assay; type: biochemical; settings: mean ± S.D., n = 3; for IC50 (DPPH radical scavenging): graphically determined
How it was run: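 DPPH scavenging, a modified method, was read as absorbance at 517 nm for test compounds at several concentrations. BHT served as standard, and DPPH in methanol served as control. Percent inhibition was calculated from control and sample absorbances, and IC50 was obtained graphically. Data were analysed by one-way ANOVA with Dunnett's post hoc test.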

Cryptococcus neoformans [6] = assay: Agar well diffusion, zone of inhibition; type: cell-based; settings: mean ± S.D., n = 6
How it was run: (§3)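 Agar well diffusion on Sabouraud dextrose agar. C. albicans MTCC 3017 came from IMTECH; C. neoformans was an Utkal University strain. Plates were seeded with 1.5 × 10^6 CFU/mL suspensions (McFarland 0.5). Test compounds were dissolved in DMF (1 mg/mL stock) and loaded into wells, with fluconazole as reference. Incubation was 37 °C for 18–24 h, and zones were measured.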

Cryptococcus neoformans [7] = assay: Minimum inhibitory concentration; type: cell-based; settings: for MIC: Cryptococcus neoformans, read-out: Minimum inhibitory concentration (MIC), C. neoformans; for Minimum inhibitory concentration (MIC), C. neoformans: 31.25–500 µg/mL tested, 37 °C, 18–24 h
How it was run: (§4)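 MIC was determined in agar wells on Sabouraud dextrose agar seeded with the fungal strain (McFarland 0.5, 1.5 × 10^6 CFU/mL). DMF stocks at 1 mg/mL were diluted two-fold to five levels (31.25–500 µg/mL) and loaded into wells, with fluconazole as reference. After 18–24 h at 37 °C, the lowest inhibitory concentration was taken as the MIC.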

[8] = tested on: Candida albicans (MTCC 3017); assay: Minimum inhibitory concentration; type: cell-based; settings: for MIC: Candida albicans, MTCC3017, read-out: Minimum inhibitory concentration (MIC), C. albicans; for Minimum inhibitory concentration (MIC), C. albicans: 31.25–500 µg/mL tested, 37 °C, 18–24 h
How it was run: as §4

[9] = tested on: Candida albicans (MTCC 3017); assay: Agar well diffusion, zone of inhibition; type: cell-based; settings: mean ± S.D., n = 6
How it was run: as §3

[10] = tested on: Klebsiella pneumoniae (MTCC 109); assay: Minimum inhibitory concentration; type: cell-based; settings: 31.25–500 µg/mL tested, 37 °C, 18–24 h
How it was run: as §1

[11] = tested on: Staphylococcus aureus (res); assay: Minimum inhibitory concentration; type: cell-based; settings: for Minimum inhibitory concentration (MIC), S. aureus (res): 31.25–500 µg/mL tested, 37 °C, 18–24 h
How it was run: as §1

Compound | MIC (Escherichia coli (res) [1]; Escherichia coli, read-out: Minimum inhibitory concentration (MIC), E. coli (res), 31.25–500 µg/mL tested, 37 °C, 18–24 h) [µg/mL] | zone of inhibition, E. coli (res) (Escherichia coli (res) [2]) | zone of inhibition, S. aureus (res) [3] | zone of inhibition, K. pneumoniae [4] | % Inhibition (DPPH) ([5]; Conc. 10 μg/mL) [%] | % Inhibition (DPPH) ([5]; Conc. 30 μg/mL) [%] | % Inhibition (DPPH) ([5]; Conc. 50 μg/mL) [%] | % Inhibition (DPPH) ([5]; Conc. 70 μg/mL) [%] | IC50 (DPPH radical scavenging) [5] [µg/mL] | zone of inhibition, C. neoformans (Cryptococcus neoformans [6]) [mm] | MIC (Cryptococcus neoformans [7]) [µg/mL] | MIC [8] [µg/mL] | zone of inhibition, C. albicans [9] [mm] | Minimum inhibitory concentration (MIC), K. pneumoniae [10] [µg/mL] | Minimum inhibitory concentration (MIC), E. coli (res) (Escherichia coli (res) [1]) [µg/mL] | Minimum inhibitory concentration (MIC), C. neoformans (Cryptococcus neoformans [7]) [µg/mL] | Minimum inhibitory concentration (MIC), S. aureus (res) [11] [µg/mL] | Minimum inhibitory concentration (MIC), C. albicans [8] [µg/mL] | MIC ([11]; Staphylococcus aureus, read-out: Minimum inhibitory concentration (MIC), S. aureus (res), 31.25–500 µg/mL tested, 37 °C, 18–24 h) [µg/mL]
Cc1cc(N=Nc2ccc(O)c(C=Nc3nc(-c4ccc(Cl)cc4)cs3)c2)ccc1Br [5b(Lig), 4-[(4-bromo-3-methylphenyl)diazenyl]-2-[(4-(4-chlorophenyl)thiazol-2-ylimino)methyl]phenol] | 31.2 (≈ 61.1 µM) | 15.33 ± 2.07 mm | 11.5 ± 1.87 mm | 13.5 ± 2.43 mm | 19.26 ± 0.04 | 38.53 ± 0.09 | 48.33 ± 0.07 | 79.89 ± 0.06 | 52 ± 1.13 (≈ 102 µM) | 12.33 ± 1.75 | 250 (≈ 488 µM) | 250 (≈ 488 µM) | 12 ± 1.27 | – | – | – | – | – | –
Cc1cc(C(C)(C)C)c(O)c(C(C)(C)C)c1 [BHT, butylated hydroxy toluene, reference compound] | – | – | – | – | 32.32 ± 0.01 | 49.54 ± 0.01 | 59.99 ± 0.10 | 87.74 ± 0.06 | 31 ± 0.70 (≈ 141 µM) | – | – | – | – | – | – | – | – | – | –
Bis[{4-((4-bromo-3-methylphenyl)diazenyl)-2-((4-phenylthiazol-2-limino)methyl)phenoxy}] cobalt [Compound 6a] | – | 16.67 ± 2.34 mm and 16.67 ± 2.34^∗ mm | 20.83 ± 1.84 mm and 20.83 ± 1.84^∗ mm | 16.17 ± 1.94 mm and 16.17 ± 1.94^∗ mm | 29.72 ± 0.07 | 43.32 ± 0.11 | 63.44 ± 0.07 | 83.02 ± 0.06 | 36 ± 0.56 | 13.67 ± 2.94 | – | – | 12.83 ± 2.23 | 31.25 | 31.25 | 125 | 31.25 | 31.25 | –
Cc1cc(N=Nc2ccc([O][Cu][O]c3ccc(N=Nc4ccc(Br)c(C)c4)cc3C=Nc3nc(-c4ccccc4)cs3)c(C=Nc3nc(-c4ccccc4)cs3)c2)ccc1Br [Compound 6b, Bis[{4-((4-bromo-3-methylphenyl)diazenyl)-2-((4-phenylthiazol-2-ylimino)methyl)phenoxy}] copper,] | – | 15.83 ± 1.84^∗ mm | 18.33 ± 1.75^∗ mm | 16 ± 2.37^∗ mm | 28.43 ± 0.07 | 41.83 ± 0.02 | 51.41 ± 0.05 | 79.97 ± 0.06 | 48 ± 0.89 | 12.67 ± 1.51 | – | – | 13.33 ± 2.34 | 31.25 | 31.25 | 250 | 31.25 | 125 | –
Cc1cc(N=Nc2ccc([O][Cu][O]c3ccc(N=Nc4ccc(Br)c(C)c4)cc3C=Nc3nc(-c4ccc(Cl)cc4)cs3)c(C=Nc3nc(-c4ccc(Cl)cc4)cs3)c2)ccc1Br [Compound 6e, Bis[4-{(4-bromo-3-methylphenyl)diazenyl}-2-{(4-(4-chlorophenyl)thiazol-2-ylimino)methyl}phenoxy] copper,] | – | 14.83 ± 2.56 mm | 14.5 ± 1.52 mm | 15.83 ± 2.23 mm | 31.24 ± 0.06 | 41.31 ± 0.02 | 51.77 ± 0.08 | 79.89 ± 0.04 | 46 ± 0.98 | 10.5 ± 1.52 | – | – | 11.17 ± 6.21 | 31.25 | 62.5 | 250 | 62.5 | 250 | –
Cc1cc(N=Nc2ccc([O][Ni][O]c3ccc(N=Nc4ccc(Br)c(C)c4)cc3C=Nc3nc(-c4ccccc4)cs3)c(C=Nc3nc(-c4ccccc4)cs3)c2)ccc1Br [Compound 6c, Bis[{4-((4-bromo-3-methylphenyl)diazenyl)-2-((4-phenylthiazol-2-ylimino)methyl)phenoxy}] nickel] | – | – | 14.83 ± 1.84 mm | 14.67 ± 3.14 mm | 25.43 ± 0.08 | 39.65 ± 0.09 | 61.41 ± 0.04 | 83.11 ± 0.04 | 40 ± 0.59 | 15.83 ± 1.84 | – | – | 11.33 ± 1.51 | 62.5 | – | 31.25 | 62.5 | 250 | –
Cc1cc(N=Nc2ccc(O)c(C=Nc3nc(-c4ccccc4)cs3)c2)ccc1Br [5a(Lig), 4-[(4-bromo-3-methylphenyl)diazenyl)-2-[(4-phenylthiazol-2-ylimino)methyl]phenol] | – | 13.67 ± 2.34 mm | 15.83 ± 2.79^∗ mm | 12.67 ± 2.25 mm | 27.99 ± 0.04 | 39.34 ± 0.02 | 49.09 ± 0.07 | 63.9 ± 0.05 | 56 ± 0.78 (≈ 117 µM) | 13.33 ± 1.37 | 250 (≈ 524 µM) | 250 (≈ 524 µM) | 12.17 ± 2.23 | – | – | – | – | – | 31.2 (≈ 65.5 µM)
Cc1cc(N=Nc2ccc([O][Ni][O]c3ccc(N=Nc4ccc(Br)c(C)c4)cc3C=Nc3nc(-c4ccc(Cl)cc4)cs3)c(C=Nc3nc(-c4ccc(Cl)cc4)cs3)c2)ccc1Br [Compound 6f, bis[4-{(4-bromo-3-methylphenyl)diazenyl}-2-{(4-(4-chlorophenyl)thiazol-2-ylimino)methyl}phenoxy] nickel] | – | – | 15.17 ± 1.94 mm | 16.67 ± 1.37^∗ mm | 39.73 ± 0.02 | 53.38 ± 0.03 | 63.38 ± 0.01 | 79.53 ± 0.02 | – | 10.33 ± 1.75 | – | – | 12.5 ± 1.52 | 31.25 | – | 250 | 31.25 | 125 | –

From PMC6694902 (Journal of Taibah University Medical Sciences, 2017)
